Measurements taken from ChEMBL document CHEMBL1152725, “New potent imidazoisoquinolinone derivatives as anti-Trypanosoma cruzi agents: biological evaluation and structure-activity relationships” (Bioorg Med Chem, 2009).
Values after ≈ are worked out from the molar mass of the structure shown. Active and inactive are the calls of the source. The rule behind the calls is not given here.

Tests used:
DNA = assay: Binding affinity to calf thymus DNA at a DNA-drug molar ratio of 5:1 after 24 hrs by UV spectroscopy; assay type: nucleic-acid assay; details: Bos taurus
Outline: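 Calf thymus DNA was prepared in 10 mM Tris–HCl pH 7.4. Compound (2 × 10⁻⁵ M, from an ethanol stock diluted with water) was mixed 1:1 by volume with the DNA solution at a 5:1 DNA-drug ratio. The mixture was rotated slowly for 24 h. UV absorbance area at maximal absorbance was compared (a24/a0), where 1 means no affinity and 0 means fully bound.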

[1] = Selectivity index, ratio of IC50 for human HeLa cells to IC50 for Trypanosoma cruzi Tulahuen 2 epimastigotes; assay type: toxicity, cell-based; details: HeLa cells versus Trypanosoma cruzi Tulahuen 2 epimastigotes, read-out: Ratio IC50
Outline: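 Selectivity index is the HeLa IC50 divided by the IC50 against T. cruzi Tulahuen 2 epimastigotes (5-day growth assay).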

HeLa = assay: Cytotoxicity against human HeLa cells after 24 hrs by MTT assay; assay type: cell-based
Outline: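 HeLa cells were kept in DMEM with 10% FBS, penicillin and streptomycin at 37 °C and 5% CO2. Cells were seeded, and after 48 h compound was added at 4, 20 or 100 µM for 24 h. After PBS washes, cells got MTT at 0.5 mg/mL final for 4 h at 37 °C. Formazan was dissolved in isopropanol/HCl and read at 570 nm after blank subtraction. Survival is % of control, with ≥3 repeats of four samples each.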

Trypanosoma cruzi = assay: Antitrypanosomal activity against Trypanosoma cruzi Tulahuen 2 epimastigotes after 5 days; assay type: functional, organism-based; details: Tulahuen 2, 120 h
Outline: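 T. cruzi Tulahuen 2 epimastigotes were grown axenically at 28 °C in BHI-tryptose with 5% FCS. Stationary-phase (5-day) cells were inoculated at 1 × 10⁶ cells/mL, with DMSO ≤0.4% final. Cultures ran 5 days with or without compound, first as a 25 µM screen and then at increasing concentrations. IC50 is the concentration halving this ratio.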

L6 = assay: Cytotoxicity against rat L6 cells; assay type: cell-based
Plasmodium falciparum = assay: Antiparasitic activity against Plasmodium falciparum K1; assay type: functional, organism-based
Leishmania donovani = assay: Antiparasitic activity against Leishmania donovani; assay type: functional, organism-based
Leishmania infantum = assay: Antiparasitic activity against Leishmania infantum; assay type: functional, organism-based
[2] = tested on: Trypanosoma brucei rhodesiense; assay: Antiparasitic activity against Trypanosoma brucei rhodesiense; assay type: functional, organism-based
Onchocerca gutturosa [3] = assay: Antiparasitic activity against Onchocerca gutturosa assessed as inhibition of MTT formazan formation; assay type: functional; parameters: scale not given: the % may be the effect or the level left
Onchocerca gutturosa [4] = assay: Antiparasitic activity against Onchocerca gutturosa assessed as reduction in motility after 120 hrs; assay type: functional; parameters: scale not given: the % may be the effect or the level left

Activity (DNA) | IC50 (Trypanosoma cruzi) | IC50 (Plasmodium falciparum) | IC50 (Leishmania infantum) | IC50 [2] | SMILES | selectivity ratio [1] | IC50 (HeLa) | IC50 (L6) | Activity (Leishmania donovani) | Activity (Onchocerca gutturosa [3]) | Activity (Onchocerca gutturosa [4])
0.8 | 12.3 µM |  |  |  | COc1ccc(NC(=S)c2c3n(c(=O)c4ccccc24)CCN3)cc1 | 1.7 | 22 µM |  |  |  | 
0.8 | 0.5 µM | > 22.7 µg/mL | > 22.7 µg/mL | > 22.7 µg/mL | O=c1c2ccccc2c(C(=S)Nc2ccc(Cl)cc2)c2n1CCN2 | > 180 | > 90 µM | > 22.8 µg/mL | inactive |  | 
0.8 | 35 µM |  |  |  | O=c1c2ccccc2c(C(=S)NCc2ccc(Cl)cc2)c2n1CCN2 |  | > 90 µM |  |  |  | 
0.8 | 6.4 µM | > 19.5 µg/mL | > 19.5 µg/mL | > 22.7 µg/mL | O=c1c2ccccc2c(C(=S)Nc2ccccc2)c2[nH]c3ccccc3n12 | 15 | 98 µM | > 22.8 µg/mL | inactive |  | 
0.8 | 3 µM |  |  |  | O=c1c2ccccc2c(C(=S)Nc2ccccc2)c2n1CCN2 | > 33 | > 100 µM |  |  |  | 
0.8 | 1 µM |  |  |  | Cc1ccc(NC(=S)c2c3n(c(=O)c4ccccc24)CCN3)cc1 | > 100 | > 100 µM |  |  |  | 
 |  |  |  |  | CC1CS(=O)(=O)CCN1/N=C/c1ccc([N+](=O)[O-])o1 (stereo not given) [NIFURTIMOX] | 1.5 | 12 µM |  |  |  | 
0.8 | 25 µM |  |  |  | O=c1c2ccccc2c(C(=S)Nc2cccc3ccccc23)c2n1CCN2 |  |  |  |  |  | 
0.8 | 43 µM |  |  |  | CC(=O)N1CCn2c1c(C(=S)Nc1ccccc1)c1ccccc1c2=O |  |  |  |  |  | 
0.8 | > 25 µM | > 10 µg/mL | > 20.7 µg/mL | 1.2 µg/mL (≈ 6.44 µM) | O=c1c2ccccc2cc2n1CCN2 |  | > 100 µM | > 100 µg/mL | inactive | 0% | 14.29%
 |  |  |  |  | CC/C(=C(\c1ccccc1)c1ccc(OCCN(C)C)cc1)c1ccccc1 [TAMOXIFEN] |  |  | 4.9 µg/mL (≈ 13.2 µM) |  |  | 
 |  |  |  |  | CN1CCN(C(=S)Nc2ccc(Nc3ccc([N+](=O)[O-])cc3)cc2)CC1 [AMOCARZINE] |  |  |  |  | 48.57% | 85.71%
0.85 | > 25 µM |  |  |  | O=c1c2ccccc2cc2[nH]c3ccccc3n12 |  | > 100 µM |  |  |  | 
0.8 | 30 µM | > 19.5 µg/mL | > 19.5 µg/mL | > 19.5 µg/mL | O=C(Nc1ccccc1)c1c2n(c(=O)c3ccccc13)CCN2 |  | > 100 µM | > 19.6 µg/mL | inactive |  | 
0.8 | 20 µM |  |  |  | Cc1cccc(NC(=S)c2c3n(c(=O)c4ccccc24)CCN3)c1 |  | > 52.5 µM |  |  |  | 
 |  |  |  | 0.13 µg/mL (≈ 0.1 µM) | Cc1ccc(C(=O)Nc2ccc(S(=O)(=O)O)c3cc(S(=O)(=O)O)cc(S(=O)(=O)O)c23)cc1NC(=O)c1cccc(NC(=O)Nc2cccc(C(=O)Nc3cc(C(=O)Nc4ccc(S(=O)(=O)O)c5cc(S(=O)(=O)O)cc(S(=O)(=O)O)c45)ccc3C)c2)c1 [SURAMIN] |  |  |  |  |  | 
0.8 | 30 µM |  |  |  | O=c1c2ccccc2c(C(=S)Nc2ccccn2)c2n1CCN2 |  | > 100 µM |  |  |  | 
